Measured values published in ChEMBL document CHEMBL1146194, “The Anti-Trypanosoma cruzi activity of posaconazole in a murine model of acute Chagas' disease is less dependent on gamma interferon than that of benznidazole” (2007).

How the values were obtained:
Format in all cases: functional
Mus musculus [1] = assay: Effect on survival in Trypanosoma cruzi Y infected IL12 knock out C57BL/6 mouse Chagas disease model assessed as mean survival time at 100 mg/kg, po after 20 days
Method in brief: (§1)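 Male C57BL/6 mice aged 8–10 weeks (wild-type or cytokine KO) were infected i.p. with 5,000 Y-strain blood trypomastigotes. Treatment was oral, 100 mg/kg once daily in water with arabic gum, from 4 dpi for 20 consecutive days. Deaths were recorded up to 60 dpi, and mortality was given as deaths/total. Mean survival time assigned survivors a death time of exactly 60 days. Log rank and Peto-Peto-Wilcoxon tests were used.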

Trypanosoma cruzi [2] = assay: Antimicrobial activity against Trypanosoma cruzi Y infected IFN-gamma knock out C57BL/6 mouse Chagas disease model assessed as percent of cured mouse at 100 mg/kg, po after 20 days
Method in brief: (§2)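 Male mice, 8–10 weeks, infected i.p. with 5,000 blood trypomastigotes (Y strain, passaged in Swiss-Webster mice). From 4 dpi, dosed orally once daily for 20 consecutive days in water with arabic gum. Fresh tail blood examined to 60 dpi. Aparasitemic mice were then bled (0.5 ml), and blood was cultured in LIT medium at 28°C for 30–60 days. Cure means negative by both methods.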

Trypanosoma cruzi [3] = assay: Antimicrobial activity against Trypanosoma cruzi Y infected IL12 knock out C57BL/6 mouse Chagas disease model assessed as percent of cured mouse at 100 mg/kg, po after 20 days; method in brief: as §2
Mus musculus [4] = assay: Effect on survival in Trypanosoma cruzi Y infected C57BL/6 mouse Chagas disease model assessed as mean survival time at 100 mg/kg, po after 20 days; method in brief: as §1
Mus musculus [5] = assay: Mortality rate in Trypanosoma cruzi Y infected wild type C57BL/6 mouse Chagas disease model at 100 mg/kg, po after 20 days; method in brief: as §1
Trypanosoma cruzi [6] = assay: Antimicrobial activity against Trypanosoma cruzi Y infected wild type C57BL/6 mouse Chagas disease model assessed as percent of cured mouse at 100 mg/kg, po after 20 days; method in brief: as §2
Mus musculus [7] = assay: Effect on survival in Trypanosoma cruzi Y infected IFN-gamma knock out C57BL/6 mouse Chagas disease model assessed as mean survival time at 100 mg/kg, po after 20 days; method in brief: as §1
Mus musculus [8] = assay: Mortality rate in Trypanosoma cruzi Y infected IL12 knock out C57BL/6 mouse Chagas disease model at 100 mg/kg, po after 20 days; method in brief: as §1
Mus musculus [9] = assay: Mortality rate in Trypanosoma cruzi Y infected IFN-gamma knock out C57BL/6 mouse Chagas disease model at 100 mg/kg, po after 20 days; method in brief: as §1
Trypanosoma cruzi [10] = assay: Antimicrobial activity against Trypanosoma cruzi Y infected IL12 knock out C57BL/6 mouse Chagas disease model assessed as percent of cured mouse at 20 mg/kg, po twice daily after 20 days
Method in brief: (§3)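 Male C57BL/6 mice aged 8–10 weeks (wild-type, IL-12p40 KO or IFN-γ KO) were infected i.p. with 5,000 blood trypomastigotes of the Y strain. From 4 dpi they were dosed orally at 20 mg/kg/day, split into two daily doses, for 20 consecutive days, in 2% methylcellulose with 0.5% Tween 80. Mice negative on fresh blood at 60 dpi had 0.5 ml orbital blood cultured in LIT medium at 28°C for 30–60 days. Cure meant negative on both tests.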

Mus musculus [11] = assay: Mortality rate in Trypanosoma cruzi Y infected IFN-gamma knock out C57BL/6 mouse Chagas disease model at 20 mg/kg, po twice daily after 20 days
Method in brief: (§4)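 Male C57BL/6 mice aged 8–10 weeks (wild-type or cytokine KO) were infected i.p. with 5,000 Y-strain blood trypomastigotes. From 4 dpi they received 20 mg/kg/day orally, split into two daily doses, for 20 days, in 2% methylcellulose with 0.5% Tween 80. Deaths were tracked to 60 dpi, and mortality was given as deaths/total. Mean survival time counted survivors as dying at 60 days. Log rank and Peto-Peto-Wilcoxon tests were used.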

Mus musculus [12] = assay: Mortality rate in Trypanosoma cruzi Y infected IL12 knock out C57BL/6 mouse Chagas disease model at 20 mg/kg, po twice daily after 20 days; method in brief: as §4
Mus musculus [13] = assay: Effect on survival in Trypanosoma cruzi Y infected IFN-gamma knock out C57BL/6 mouse Chagas disease model assessed as mean survival time at 20 mg/kg, po twice daily after 20 days; method in brief: as §4
Mus musculus [14] = assay: Mortality rate in Trypanosoma cruzi Y infected wild type C57BL/6 mouse Chagas disease model at 20 mg/kg, po twice daily after 20 days; method in brief: as §4
Trypanosoma cruzi [15] = assay: Antimicrobial activity against Trypanosoma cruzi Y infected wild type C57BL/6 mouse Chagas disease model assessed as percent of cured mouse at 20 mg/kg, po twice daily after 20 days; method in brief: as §3
Trypanosoma cruzi [16] = assay: Antimicrobial activity against Trypanosoma cruzi Y infected IFN-gamma knock out C57BL/6 mouse Chagas disease model assessed as percent of cured mouse at 20 mg/kg, po twice daily after 20 days; method in brief: as §3
Mus musculus [17] = assay: Effect on survival in Trypanosoma cruzi Y infected C57BL/6 mouse Chagas disease model assessed as mean survival time at 20 mg/kg, po twice daily after 20 days; method in brief: as §4
Mus musculus [18] = assay: Effect on survival in Trypanosoma cruzi Y infected IL12 knock out C57BL/6 mouse Chagas disease model assessed as mean survival time at 20 mg/kg, po twice daily after 20 days; method in brief: as §4

## O=C(Cn1ccnc1[N+](=O)[O-])NCc1ccccc1 [BENZNIDAZOLE]
Mus musculus [1]
  MST: 59.6 days
Trypanosoma cruzi [2]
  Activity: 0%
Trypanosoma cruzi [3]
  Activity: 39%
Mus musculus [4]
  MST: >60 days
Mus musculus [5]
  Activity: 0%
Trypanosoma cruzi [6]
  Activity: 86%
Mus musculus [7]
  MST: 42.1 days
Mus musculus [8]
  Activity: 17%
Mus musculus [9]
  Activity: 100%

## CC[C@@H]([C@H](C)O)n1ncn(-c2ccc(N3CCN(c4ccc(OC[C@@H]5CO[C@@](Cn6cncn6)(c6ccc(F)cc6F)C5)cc4)CC3)cc2)c1=O [POSACONAZOLE]
Trypanosoma cruzi [10]
  Activity: 35%
Mus musculus [11]
  Activity: 30%
Mus musculus [12]
  Activity: 23%
Mus musculus [13]
  MST: 52.1 days
Mus musculus [14]
  Activity: 0%
Trypanosoma cruzi [15]
  Activity: 89%
Trypanosoma cruzi [16]
  Activity: 15%
Mus musculus [17]
  MST: >60 days
Mus musculus [18]
  MST: 59.2 days
